Test results reported in ChEMBL document CHEMBL1134594 (J Med Chem, 2001).
Where a SMILES comes first, the peptide text is derived from it. Bridges are numbered along the chain shown (N, C = ends).

Legend:
[1] = biological target: Glucagon receptor (Rattus norvegicus, UniProt P30082); experiment: Glucagon receptor binding measured as 50% inhibitory concentration
Summary of the method: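 Membranes (50 µg protein) were taken from the livers of male Sprague Dawley rats (200-250 g), purified on a sucrose gradient. […] Nonspecific binding was defined with excess unlabeled peptide and subtracted. Run in triplicate, repeated twice.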

[2] = biological target: Adenylate cyclase (Rattus norvegicus) (UniProt D4A3N4+P26770+Q04400+P26769+Q03343+P40146+Q8CFM9+P21932); experiment: Adenylate cyclase activity measured as percentage stimulation; assay type: protein assay; design: concentration or dose not given beside the values
[3] = biological target: Adenylate cyclase; experiment: Adenylate cyclase activity measured as 50% inhibitory concentration; assay type: protein assay

Glucagon receptor, sequence (P30082 whole entry): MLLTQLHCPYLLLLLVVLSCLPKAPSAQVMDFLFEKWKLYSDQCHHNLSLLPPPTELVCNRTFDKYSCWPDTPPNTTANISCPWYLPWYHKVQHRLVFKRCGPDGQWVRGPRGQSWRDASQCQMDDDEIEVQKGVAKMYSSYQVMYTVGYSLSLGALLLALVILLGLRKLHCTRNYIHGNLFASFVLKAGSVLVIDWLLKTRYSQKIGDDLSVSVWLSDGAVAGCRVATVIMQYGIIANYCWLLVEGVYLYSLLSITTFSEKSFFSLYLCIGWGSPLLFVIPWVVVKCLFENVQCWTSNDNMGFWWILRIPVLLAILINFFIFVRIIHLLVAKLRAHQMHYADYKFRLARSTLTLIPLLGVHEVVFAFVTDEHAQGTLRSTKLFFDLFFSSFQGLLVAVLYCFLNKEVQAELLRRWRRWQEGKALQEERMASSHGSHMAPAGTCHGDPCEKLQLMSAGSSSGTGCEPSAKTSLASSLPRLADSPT

SMILES	IC50 [1]	Activity [2]	EC50 [3]
CSCC[C@H](NC(=O)[C@H](CC(C)C)NC(=O)[C@H](Cc1c[nH]c2ccccc12)NC(=O)[C@H](CCC(N)=O)NC(=O)[C@@H](NC(=O)[C@H](Cc1ccccc1)NC(=O)[C@H](CC(=O)O)NC(=O)[C@H](CCC(N)=O)NC(=O)[C@H](C)NC(=O)[C@H](CCCN=C(N)N)NC(=O)[C@H](CCCN=C(N)N)NC(=O)[C@H](CO)NC(=O)[C@H](CC(=O)O)NC(=O)[C@H](CC(C)C)NC(=O)[C@H](Cc1ccc(O)cc1)NC(=O)[C@H](CCCCN)NC(=O)[C@H](CO)NC(=O)[C@H](Cc1ccc(O)cc1)NC(=O)[C@H](CS)NC(=O)[C@H](CO)NC(=O)[C@@H](NC(=O)[C@H](Cc1ccccc1)NC(=O)[C@@H](NC(=O)[C@H](CS)NC(=O)[C@H](CCC(N)=O)NC(=O)[C@H](CO)NC(=O)[C@@H](N)Cc1c[nH]cn1)[C@@H](C)O)[C@@H](C)O)C(C)C)C(=O)N[C@@H](CC(N)=O)C(=O)N[C@H](C(=O)O)[C@@H](C)O (H-HSQCTFTSCYSKYLDSRRAQDFVQWLMNT-OH)	0.0036 µM	18%	0.295 µM
CSCC[C@H](NC(=O)[C@H](CC(C)C)NC(=O)[C@H](Cc1c[nH]c2ccccc12)NC(=O)[C@H](CCC(N)=O)NC(=O)[C@@H](NC(=O)[C@H](Cc1ccccc1)NC(=O)[C@H](CC(=O)O)NC(=O)[C@H](CCC(N)=O)NC(=O)[C@H](C)NC(=O)[C@H](CCCN=C(N)N)NC(=O)[C@H](CCCN=C(N)N)NC(=O)[C@H](CO)NC(=O)[C@H](CC(=O)O)NC(=O)[C@H](CC(C)C)NC(=O)[C@H](Cc1ccc(O)cc1)NC(=O)[C@H](CCCCN)NC(=O)[C@@H]1CCC(=O)NCCCC[C@H](NC(=O)[C@H](Cc2ccccc2)NC(=O)[C@@H](NC(=O)CNC(=O)[C@H](CCC(N)=O)NC(=O)[C@H](CO)NC(=O)[C@@H](N)Cc2c[nH]cn2)[C@@H](C)O)C(=O)N[C@@H](CO)C(=O)N[C@@H](CC(=O)O)C(=O)N[C@@H](Cc2ccc(O)cc2)C(=O)N1)C(C)C)C(=O)N[C@@H](CC(N)=O)C(=O)N[C@H](C(=O)O)[C@@H](C)O (H-HSQGTFKSDYEKYLDSRRAQDFVQWLMNT-OH; lactam 7-11)		17%	0.047 µM
CSCC[C@H](NC(=O)[C@H](CC(C)C)NC(=O)[C@H](Cc1c[nH]c2ccccc12)NC(=O)[C@H](CCC(N)=O)NC(=O)[C@@H](NC(=O)[C@H](Cc1ccccc1)NC(=O)[C@H](CC(=O)O)NC(=O)[C@H](CCC(N)=O)NC(=O)[C@H](C)NC(=O)[C@H](CCCN=C(N)N)NC(=O)[C@H](CCCN=C(N)N)NC(=O)[C@H](CO)NC(=O)[C@H](CC(=O)O)NC(=O)[C@H](CC(C)C)NC(=O)[C@@H]1CCC(=O)NCCCC[C@H](NC(=O)[C@H](CO)NC(=O)[C@@H](NC(=O)[C@H](Cc2ccccc2)NC(=O)[C@@H](NC(=O)CNC(=O)[C@H](CCC(N)=O)NC(=O)[C@H](CO)NC(=O)[C@@H](N)Cc2c[nH]cn2)[C@@H](C)O)[C@@H](C)O)C(=O)N[C@@H](Cc2ccc(O)cc2)C(=O)N[C@@H](CO)C(=O)N[C@@H](CCCCN)C(=O)N1)C(C)C)C(=O)N[C@@H](CC(N)=O)C(=O)N[C@H](C(=O)O)[C@@H](C)O (H-HSQGTFTSKYSKELDSRRAQDFVQWLMNT-OH; lactam 9-13)	0.652 µM	19%	0.023 µM
CSCC[C@H](NC(=O)[C@H](CC(C)C)NC(=O)[C@H](Cc1c[nH]c2ccccc12)NC(=O)[C@H](CCC(N)=O)NC(=O)[C@@H](NC(=O)[C@H](Cc1ccccc1)NC(=O)[C@H](CC(=O)O)NC(=O)[C@H](CCC(N)=O)NC(=O)[C@H](C)NC(=O)[C@H](CCCNC(=N)N)NC(=O)[C@H](CCCNC(=N)N)NC(=O)[C@H](CO)NC(=O)[C@H](CC(=O)O)NC(=O)[C@H](CC(C)C)NC(=O)[C@H](Cc1ccc(O)cc1)NC(=O)[C@H](CCCCN)NC(=O)[C@@H]1CCC(=O)NCCCC[C@H](NC(=O)[C@H](Cc2ccccc2)NC(=O)[C@@H](NC(=O)CNC(=O)[C@H](CCC(N)=O)NC(=O)[C@H](CO)NC(=O)[C@@H](N)Cc2cnc[nH]2)[C@@H](C)O)C(=O)N[C@@H](CO)C(=O)N[C@@H](CC(=O)O)C(=O)N[C@@H](Cc2ccc(O)cc2)C(=O)N1)C(C)C)C(=O)N[C@@H](CC(N)=O)C(=O)N[C@H](C(=O)O)[C@@H](C)O (H-HSQGTFKSDYEKYLDSRRAQDFVQWLMNT-OH; lactam 7-11)	0.0136 µM		

The remaining molecules from weak to strong by IC50 [1], led by results:

IC50 [1]	Activity [2]	EC50 [3]	SMILES
0.101 µM	23%	9.2 µM	CSCC[C@H](NC(=O)[C@H](CC(C)C)NC(=O)[C@H](Cc1c[nH]c2ccccc12)NC(=O)[C@H](CCC(N)=O)NC(=O)[C@@H](NC(=O)[C@H](Cc1ccccc1)NC(=O)[C@H](CC(=O)O)NC(=O)[C@H](CCC(N)=O)NC(=O)[C@H](C)NC(=O)[C@H](CCCN=C(N)N)NC(=O)[C@H](CCCN=C(N)N)NC(=O)[C@H](CO)NC(=O)[C@H](CC(=O)O)NC(=O)[C@H](CC(C)C)NC(=O)[C@H](Cc1ccc(O)cc1)NC(=O)[C@H](CCCCN)NC(=O)[C@H](CO)NC(=O)[C@H](Cc1ccc(O)cc1)NC(=O)[C@H](CC(=O)O)NC(=O)[C@H](CO)NC(=O)[C@@H]1CSSC[C@H](NC(=O)[C@@H](N)Cc2c[nH]cn2)C(=O)N[C@@H](CCC(N)=O)C(=O)NCC(=O)N[C@@H]([C@@H](C)O)C(=O)N[C@@H](Cc2ccccc2)C(=O)N1)C(C)C)C(=O)N[C@@H](CC(N)=O)C(=O)N[C@H](C(=O)O)[C@@H](C)O (H-HCQGTFCSDYSKYLDSRRAQDFVQWLMNT-OH; disulfide 2-7)
0.0845 µM	7.5%	0.295 µM	CSCC[C@H](NC(=O)[C@H](CC(C)C)NC(=O)[C@H](Cc1c[nH]c2ccccc12)NC(=O)[C@H](CCC(N)=O)NC(=O)[C@@H](NC(=O)[C@H](Cc1ccccc1)NC(=O)[C@H](CC(=O)O)NC(=O)[C@H](CCC(N)=O)NC(=O)[C@H](C)NC(=O)[C@H](CCCN=C(N)N)NC(=O)[C@H](CCCN=C(N)N)NC(=O)[C@H](CO)NC(=O)[C@H](CC(=O)O)NC(=O)[C@H](CC(C)C)NC(=O)[C@H](Cc1ccc(O)cc1)NC(=O)[C@H](CCCCN)NC(=O)[C@H](CO)NC(=O)[C@H](Cc1ccc(O)cc1)NC(=O)[C@@H]1CSSC[C@H](NC(=O)[C@H](CCC(N)=O)NC(=O)[C@H](CO)NC(=O)[C@@H](N)Cc2c[nH]cn2)C(=O)N[C@@H]([C@@H](C)O)C(=O)N[C@@H](Cc2ccccc2)C(=O)N[C@@H]([C@@H](C)O)C(=O)N[C@@H](CO)C(=O)N1)C(C)C)C(=O)N[C@@H](CC(N)=O)C(=O)N[C@H](C(=O)O)[C@@H](C)O (H-HSQCTFTSCYSKYLDSRRAQDFVQWLMNT-OH; disulfide 4-9)
0.0064 µM			CSCC[C@H](NC(=O)[C@H](CC(C)C)NC(=O)[C@H](Cc1c[nH]c2ccccc12)NC(=O)[C@H](CCC(N)=O)NC(=O)[C@@H](NC(=O)[C@H](Cc1ccccc1)NC(=O)[C@H](CC(=O)O)NC(=O)[C@H](CCC(N)=O)NC(=O)[C@H](C)NC(=O)[C@H](CCCNC(=N)N)NC(=O)[C@H](CCCNC(=N)N)NC(=O)[C@H](CO)NC(=O)[C@H](CC(=O)O)NC(=O)[C@H](CC(C)C)NC(=O)[C@H](Cc1ccc(O)cc1)NC(=O)[C@H](CS)NC(=O)[C@H](CO)NC(=O)[C@H](Cc1ccc(O)cc1)NC(=O)[C@H](CC(=O)O)NC(=O)[C@H](CO)NC(=O)[C@H](CS)NC(=O)[C@H](Cc1ccccc1)NC(=O)[C@@H](NC(=O)CNC(=O)[C@H](CCC(N)=O)NC(=O)[C@H](CO)NC(=O)[C@@H](N)Cc1cnc[nH]1)[C@@H](C)O)C(C)C)C(=O)N[C@@H](CC(N)=O)C(=O)N[C@H](C(=O)O)[C@@H](C)O (H-HSQGTFCSDYSCYLDSRRAQDFVQWLMNT-OH)
0.0056 µM			CSCC[C@H](NC(=O)[C@H](CC(C)C)NC(=O)[C@H](Cc1c[nH]c2ccccc12)NC(=O)[C@H](CCC(N)=O)NC(=O)[C@@H](NC(=O)[C@H](Cc1ccccc1)NC(=O)[C@H](CC(=O)O)NC(=O)[C@H](CCC(N)=O)NC(=O)[C@H](C)NC(=O)[C@H](CCCN=C(N)N)NC(=O)[C@H](CCCN=C(N)N)NC(=O)[C@H](CO)NC(=O)[C@H](CC(=O)O)NC(=O)[C@H](CC(C)C)NC(=O)[C@H](Cc1ccc(O)cc1)NC(=O)[C@H](CCCCN)NC(=O)[C@H](CO)NC(=O)[C@H](Cc1ccc(O)cc1)NC(=O)[C@H](CC(=O)O)NC(=O)[C@H](CO)NC(=O)[C@H](CS)NC(=O)[C@H](Cc1ccccc1)NC(=O)[C@@H](NC(=O)CNC(=O)[C@H](CCC(N)=O)NC(=O)[C@H](CS)NC(=O)[C@@H](N)Cc1c[nH]cn1)[C@@H](C)O)C(C)C)C(=O)N[C@@H](CC(N)=O)C(=O)N[C@H](C(=O)O)[C@@H](C)O (H-HCQGTFCSDYSKYLDSRRAQDFVQWLMNT-OH)
0.00024 µM	98%	0.00027 µM	CSCC[C@H](NC(=O)[C@H](CC(C)C)NC(=O)[C@H](Cc1c[nH]c2ccccc12)NC(=O)[C@H](CCC(N)=O)NC(=O)[C@@H](NC(=O)[C@H](Cc1ccccc1)NC(=O)[C@@H]1CCC(=O)NCCCC[C@H](NC(=O)[C@H](CO)NC(=O)[C@H](CC(=O)O)NC(=O)[C@H](CC(C)C)NC(=O)[C@H](Cc2ccc(O)cc2)NC(=O)[C@H](CCCCN)NC(=O)[C@H](CO)NC(=O)[C@H](Cc2ccc(O)cc2)NC(=O)[C@H](CC(=O)O)NC(=O)[C@H](CO)NC(=O)[C@@H](NC(=O)[C@H](Cc2ccccc2)NC(=O)[C@@H](NC(=O)CNC(=O)[C@H](CCC(N)=O)NC(=O)[C@H](CO)NC(=O)[C@@H](N)Cc2c[nH]cn2)[C@@H](C)O)[C@@H](C)O)C(=O)N[C@@H](CCCN=C(N)N)C(=O)N[C@@H](C)C(=O)N[C@@H](CCC(N)=O)C(=O)N1)C(C)C)C(=O)N[C@@H](CC(N)=O)C(=O)N[C@H](C(=O)O)[C@@H](C)O
